Reference: PMC7383892 (Epilepsia, 2020)
“Also recorded” adds a separate entry of the source. Like-named read-outs stand apart in the source and are kept apart here. Marks after values point to notes of the source that are not given here.

Assays:
photosensitive epilepsy = settings: cited from earlier work
Lennox–Gastaut syndrome = settings: stable dosages over a 3-year period; cited from earlier work
[1] = target: recombinant human GABAARs (α1β2γ2) (Homo sapiens, UniProt P14867+P18507); assay type: cell-based; settings: for Function relative efficacy, normalized toward zolpidem (1 µmol/L): Padsevonil 10 µmol/L; for Cl− currents evoked in the absence of GABA: no GABA, concentrations up to 30 µmol/L
[2] = target: human recombinant GABAA receptor α1β2γ2 (Homo sapiens, UniProt P14867+P18507); test: Two-electrode voltage clamp in Xenopus oocytes, α1β2γ2; assay type: cell-based; settings: for Function relative efficacy, normalized toward chlordiazepoxide (10 µmol/L): Padsevonil 10 µmol/L, GABA EC20, TEVC, α1β2γ2
[3] = target: human recombinant GABAA receptor α2β2γ2 (Homo sapiens, UniProt P18507+P47869); test: Two-electrode voltage clamp in Xenopus oocytes, α2β2γ2; assay type: cell-based; settings: for Function relative efficacy, normalized toward chlordiazepoxide (10 µmol/L): Padsevonil 10 µmol/L, GABA EC20, TEVC, α2β2γ2
[4] = target: human recombinant GABAA receptor α3β2γ2 (Homo sapiens, UniProt P18507+P34903); test: Two-electrode voltage clamp in Xenopus oocytes, α3β2γ2; assay type: cell-based; settings: for Function relative efficacy, normalized toward chlordiazepoxide (10 µmol/L): Padsevonil 10 µmol/L, GABA EC20, TEVC, α3β2γ2
[5] = target: human recombinant GABAA receptor α4β2γ2 (Homo sapiens, UniProt P18507+P48169); test: Two-electrode voltage clamp in Xenopus oocytes, α4β2γ2; assay type: cell-based; settings: TEVC; for Potentiation of the GABA (EC20) response on α4β2γ2 receptors: oocytes, Padsevonil 10 and 30 µmol/L, Ro 15-4513 1 µmol/L
Procedure, shortened: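 Human recombinant receptors expressed in Xenopus oocytes; automated two-electrode voltage clamp at −60 mV in frog Ringer (115 mM NaCl, 2.5 mM KCl, 1.8 mM CaCl₂, 10 mM HEPES, pH 7.2). Two 20 s GABA (EC₂₀) control applications 6 min apart; test compound pre-incubated 6 min, then co-applied with GABA for 20 s. Potentiation is I(GABA+drug)/I(GABA); EC50 from sigmoidal nonlinear fit.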

[6] = target: human recombinant GABAA receptor α5β2γ2 (Homo sapiens, UniProt P18507+P31644); test: Two-electrode voltage clamp in Xenopus oocytes, α5β2γ2; assay type: cell-based; settings: for Function relative efficacy, normalized toward chlordiazepoxide (10 µmol/L): Padsevonil 10 µmol/L, GABA EC20, TEVC, α5β2γ2
Procedure, shortened: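 Human α5β2γ2 receptors expressed in oocytes. GABA (EC₂₀) was applied twice for 20 s, 6 min apart, as control. Test compound (1 nmol/L–30 µmol/L) was preincubated 6 min, then co-applied with GABA for 20 s. EC₅₀ came from a sigmoidal fit of data normalized to maximal potentiation. Efficacy at 10 µmol/L was normalized to chlordiazepoxide 10 µmol/L. Mean ± SEM, n = 6–26.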

[7] = tested on: native GABAARs in cultured rat primary cortical neurons; assay type: cell-based; settings: manual patch clamp, rat primary neuronal cultures, GABA at EC20 as printed
SV2A [8] = settings: cited from earlier work
[9] = target: B isoform of SV2 proteins; settings: cited from earlier work
[10] = target: C isoform of SV2 proteins; settings: cited from earlier work
[11] = target: recombinant GABAARs, benzodiazepine (BZD) binding site; settings: cited from earlier work
SV2A [12] = settings: cited from earlier work; remark: listed apart in the source
BZD site of GABAARs = settings: cited from earlier work
[13] = tested on: PTZ-induced clonic seizures; settings: repeated = twice daily for 4 consecutive days; cited from earlier work
[14] = tested on: treatment-resistant focal epilepsy; settings: Phase IIa proof-of-concept trial; cited from earlier work

human recombinant GABAA receptor α2β2γ2, sequence (P47869 29-451): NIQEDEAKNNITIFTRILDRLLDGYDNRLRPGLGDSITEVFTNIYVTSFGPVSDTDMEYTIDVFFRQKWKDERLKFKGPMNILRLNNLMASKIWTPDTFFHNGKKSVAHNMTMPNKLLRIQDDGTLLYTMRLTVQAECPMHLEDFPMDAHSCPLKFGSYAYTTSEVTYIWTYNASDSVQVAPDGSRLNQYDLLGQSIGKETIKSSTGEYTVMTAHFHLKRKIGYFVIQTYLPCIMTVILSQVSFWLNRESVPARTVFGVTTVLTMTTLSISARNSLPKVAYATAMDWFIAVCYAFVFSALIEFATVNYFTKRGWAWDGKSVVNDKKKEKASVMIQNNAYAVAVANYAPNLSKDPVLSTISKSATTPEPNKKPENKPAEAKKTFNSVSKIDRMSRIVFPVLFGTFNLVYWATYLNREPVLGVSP
human recombinant GABAA receptor α2β2γ2, sequence (P47870 25-512 partner limits assumed): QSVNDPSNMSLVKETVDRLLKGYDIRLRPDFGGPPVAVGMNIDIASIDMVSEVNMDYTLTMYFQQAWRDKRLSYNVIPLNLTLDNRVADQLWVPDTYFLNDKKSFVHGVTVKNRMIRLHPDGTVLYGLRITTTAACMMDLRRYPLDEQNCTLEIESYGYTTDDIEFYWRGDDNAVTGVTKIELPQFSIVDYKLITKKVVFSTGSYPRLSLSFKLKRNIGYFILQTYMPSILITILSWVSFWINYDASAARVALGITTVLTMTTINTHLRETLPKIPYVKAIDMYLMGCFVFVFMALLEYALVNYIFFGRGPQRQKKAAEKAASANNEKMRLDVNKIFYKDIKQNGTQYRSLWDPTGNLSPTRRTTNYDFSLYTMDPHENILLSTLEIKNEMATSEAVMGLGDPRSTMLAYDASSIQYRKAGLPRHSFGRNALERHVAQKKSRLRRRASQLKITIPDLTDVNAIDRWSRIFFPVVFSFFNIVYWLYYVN
human recombinant GABAA receptor α2β2γ2, sequence (P18507 40-475): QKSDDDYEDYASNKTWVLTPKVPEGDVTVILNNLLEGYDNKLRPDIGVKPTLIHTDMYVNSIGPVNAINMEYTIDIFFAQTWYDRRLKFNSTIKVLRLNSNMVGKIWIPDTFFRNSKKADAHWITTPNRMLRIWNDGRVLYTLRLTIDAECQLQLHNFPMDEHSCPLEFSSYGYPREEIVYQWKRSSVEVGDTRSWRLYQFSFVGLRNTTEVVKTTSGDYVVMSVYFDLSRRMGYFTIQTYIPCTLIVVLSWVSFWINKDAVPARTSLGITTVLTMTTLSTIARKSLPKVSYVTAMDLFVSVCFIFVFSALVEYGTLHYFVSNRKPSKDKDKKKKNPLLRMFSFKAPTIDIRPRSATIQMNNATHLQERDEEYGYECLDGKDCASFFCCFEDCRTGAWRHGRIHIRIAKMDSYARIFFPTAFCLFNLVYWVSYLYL
human recombinant GABAA receptor α3β2γ2, sequence (P34903 29-492): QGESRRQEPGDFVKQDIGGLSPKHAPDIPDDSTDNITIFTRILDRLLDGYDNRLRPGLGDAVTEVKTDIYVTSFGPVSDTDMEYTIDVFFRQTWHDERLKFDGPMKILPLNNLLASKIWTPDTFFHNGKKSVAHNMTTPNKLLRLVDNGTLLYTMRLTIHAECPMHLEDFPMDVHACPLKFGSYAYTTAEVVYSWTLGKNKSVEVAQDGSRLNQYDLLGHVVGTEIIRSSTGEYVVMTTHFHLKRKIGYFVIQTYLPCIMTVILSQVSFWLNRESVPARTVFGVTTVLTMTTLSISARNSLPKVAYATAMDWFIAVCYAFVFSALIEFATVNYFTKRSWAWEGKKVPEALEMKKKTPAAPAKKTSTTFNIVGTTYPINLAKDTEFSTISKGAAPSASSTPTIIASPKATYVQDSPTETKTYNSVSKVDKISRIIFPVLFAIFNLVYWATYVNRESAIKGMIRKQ
human recombinant GABAA receptor α3β2γ2, sequence (P47870 25-512 partner limits assumed): as the sequence (P47870 25-512 partner limits assumed) above
human recombinant GABAA receptor α3β2γ2, sequence (P18507 40-475): as the sequence (P18507 40-475) above
human recombinant GABAA receptor α4β2γ2, sequence (P48169 36-554): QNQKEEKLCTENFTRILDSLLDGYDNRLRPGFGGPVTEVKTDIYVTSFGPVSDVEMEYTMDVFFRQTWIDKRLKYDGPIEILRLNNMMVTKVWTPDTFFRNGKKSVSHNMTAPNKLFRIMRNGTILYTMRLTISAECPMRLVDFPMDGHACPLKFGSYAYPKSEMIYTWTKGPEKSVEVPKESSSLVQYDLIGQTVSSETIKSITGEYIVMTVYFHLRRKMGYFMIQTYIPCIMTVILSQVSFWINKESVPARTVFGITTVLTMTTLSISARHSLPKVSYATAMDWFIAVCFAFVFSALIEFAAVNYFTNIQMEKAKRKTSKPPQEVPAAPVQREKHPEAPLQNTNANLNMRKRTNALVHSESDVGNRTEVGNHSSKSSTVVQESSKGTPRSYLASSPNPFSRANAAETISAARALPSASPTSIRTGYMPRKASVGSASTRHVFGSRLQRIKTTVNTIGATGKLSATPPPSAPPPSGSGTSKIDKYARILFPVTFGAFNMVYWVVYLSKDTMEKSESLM
human recombinant GABAA receptor α4β2γ2, sequence (P47870 25-512 partner limits assumed): as the sequence (P47870 25-512 partner limits assumed) above
human recombinant GABAA receptor α4β2γ2, sequence (P18507 40-475): as the sequence (P18507 40-475) above
human recombinant GABAA receptor α5β2γ2, sequence (P31644 32-462): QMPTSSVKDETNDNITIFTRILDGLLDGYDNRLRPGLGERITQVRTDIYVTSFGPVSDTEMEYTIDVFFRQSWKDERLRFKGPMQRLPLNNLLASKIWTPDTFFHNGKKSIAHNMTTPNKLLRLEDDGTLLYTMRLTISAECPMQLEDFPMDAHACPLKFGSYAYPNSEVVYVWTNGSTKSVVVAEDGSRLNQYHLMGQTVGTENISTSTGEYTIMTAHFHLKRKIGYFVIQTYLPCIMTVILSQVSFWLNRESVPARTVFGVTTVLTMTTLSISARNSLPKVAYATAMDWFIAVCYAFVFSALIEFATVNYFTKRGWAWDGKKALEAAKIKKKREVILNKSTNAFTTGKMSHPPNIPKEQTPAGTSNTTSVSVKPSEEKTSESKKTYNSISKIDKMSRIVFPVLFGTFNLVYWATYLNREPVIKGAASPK
human recombinant GABAA receptor α5β2γ2, sequence (P47870 25-512 partner limits assumed): as the sequence (P47870 25-512 partner limits assumed) above
human recombinant GABAA receptor α5β2γ2, sequence (P18507 40-475): as the sequence (P18507 40-475) above
human recombinant GABAA receptor α1β2γ2, sequence (P14867 28-456): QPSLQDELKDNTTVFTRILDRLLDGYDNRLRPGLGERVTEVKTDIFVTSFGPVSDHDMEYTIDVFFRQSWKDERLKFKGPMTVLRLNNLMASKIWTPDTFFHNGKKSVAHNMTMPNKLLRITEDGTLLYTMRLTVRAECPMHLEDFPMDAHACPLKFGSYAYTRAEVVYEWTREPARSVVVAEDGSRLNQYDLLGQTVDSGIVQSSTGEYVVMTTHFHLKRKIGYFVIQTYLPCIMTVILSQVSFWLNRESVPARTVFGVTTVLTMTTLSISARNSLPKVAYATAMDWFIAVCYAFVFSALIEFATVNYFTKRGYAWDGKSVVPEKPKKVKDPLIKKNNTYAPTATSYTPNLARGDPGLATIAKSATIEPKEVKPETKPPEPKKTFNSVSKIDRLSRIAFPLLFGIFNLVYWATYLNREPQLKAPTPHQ
human recombinant GABAA receptor α1β2γ2, sequence (P47870 25-512 partner limits assumed): as the sequence (P47870 25-512 partner limits assumed) above
human recombinant GABAA receptor α1β2γ2, sequence (P18507 40-475): as the sequence (P18507 40-475) above
recombinant human GABAARs (α1β2γ2), sequence (P14867 28-456): as the sequence (P14867 28-456) above
recombinant human GABAARs (α1β2γ2), sequence (P47870 25-512 partner limits assumed): as the sequence (P47870 25-512 partner limits assumed) above
recombinant human GABAARs (α1β2γ2), sequence (P18507 40-475): as the sequence (P18507 40-475) above

Structure (SMILES): COCc1c(C(=O)OC(C)C)ncc2[nH]c3ccc(OCc4ccccc4)cc3c12 [Abecarnil]
- Clinical efficacy / tolerance development (photosensitive epilepsy): without development of tolerance

Structure (SMILES): CN1C(=O)CC(=O)N(c2ccccc2)c2cc(Cl)ccc21 [Clobazam]
- Seizure control / tolerance development (Lennox–Gastaut syndrome): sustained seizure control

Structure (SMILES): COCc1nn2c(CN3C[C@@H](CC(F)(F)Cl)CC3=O)c(C(F)(F)F)nc2s1 [Padsevonil, (4R)‐4‐(2‐chloro‐2,2‐difluoroethyl)‐1‐{[2‐(methoxymethyl)‐6‐(trifluoromethyl)imidazo[2,1‐b][1,3,4]thiadiazol‐5‐yl]methyl}pyrrolidin‐2‐one]
- EC50 [1]: 138 ± 29 nM
- Effect on maximal activation of the receptor ([1]; GABA 30 µmol/L (EC90), data not shown): does not overstimulate the receptor
- Potentiation of the GABA (agonist) response ([1]; GABA at EC20 set to 100%, patch clamp, human α1β2γ2 in CHO): 167%
- Function relative efficacy, normalized toward zolpidem (1 µmol/L) ([1]; GABA EC20, patch clamp, same cell): 41 ± 4%
- Function relative efficacy, normalized toward zolpidem (1 µmol/L) ([1]; GABA EC20, patch clamp, same cell, listed as padsevonil): 41%
- Relative efficacy, GABA EC20 response as % of that of zolpidem (1 µmol/L) ([1]; Padsevonil 30 µmol/L, GABA EC20, patch clamp, same cell): 35%
- Cl− currents evoked in the absence of GABA [1]: did not elicit
- Cl− currents evoked in the absence of GABA ([1]; listed as padsevonil): did not evoke
- EC50 [2]: 295 nM
- Function relative efficacy, normalized toward chlordiazepoxide (10 µmol/L) [2]: 60 ± 6%
- Function relative efficacy, normalized toward chlordiazepoxide (10 µmol/L) ([2]; listed as padsevonil): 60%
- Higher potency for receptors with α1 or α5 subunits than for those with α2 or α3 subunits ([2]; TEVC, oocytes, α1/α5 versus α2/α3): approximately sixfold
- EC50 [3]: 1740 ± 258 nM
- Function relative efficacy, normalized toward chlordiazepoxide (10 µmol/L) [3]: 26 ± 4 (n = 13) ^b %
- Function relative efficacy, normalized toward chlordiazepoxide (10 µmol/L) ([3]; listed as padsevonil): 26%
- EC50 [4]: 2090 ± 227 nM
- Function relative efficacy, normalized toward chlordiazepoxide (10 µmol/L) [4]: 56 ± 6 (n = 18) ^b %
- Function relative efficacy, normalized toward chlordiazepoxide (10 µmol/L) ([4]; listed as padsevonil): 56%
- Potentiation of the GABA (EC20) response on α4β2γ2 receptors [5]: did not potentiate; also recorded: does not activate
- Potentiation of the GABA (EC20) response on α4β2γ2 receptors ([5]; listed as padsevonil): no activity was observed
- Function EC50, potentiation of GABA EC20 ([5]; α4β2γ2 in Xenopus oocytes): No potentiation
- EC50 [6]: 281 ± 73 nM
- Function relative efficacy, normalized toward chlordiazepoxide (10 µmol/L) [6]: 41 ± 10 (n = 10) ^b %
- Function relative efficacy, normalized toward chlordiazepoxide (10 µmol/L) ([6]; listed as padsevonil): 41%
- pEC50, potentiation of neuronal GABAAR activity [7]: 6.68
- Dissociation kinetics from SV2A (SV2A [8]; compared with LEV and BRV): significantly slower dissociation kinetics
- Affinity for SV2A relative to LEV (SV2A [8]; radioligand displacement): ~2000 fold
- Affinity for SV2A relative to brivaracetam (BRV) (SV2A [8]; radioligand displacement): approximately 100 fold
- pKi SV2A (SV2A [8]; radioligand displacement): 8.5
- pKi SV2B [9]: 7.9
- pKi SV2C [10]: 8.5
- pKi benzodiazepine (BZD) binding site [11]: 6.4
- SV2A occupancy ED50 (SV2A [12]; in vivo, mice): 0.2 mg/kg
- SV2A occupancy at doses highly active in models of drug-resistant epilepsy (SV2A [12]; nonclinical studies): > 95%
- BZD site occupancy ED50 (BZD site of GABAARs; in vivo, mice): 36 mg/kg
- Occupancy on GABAARs at doses highly active in models of drug-resistant epilepsy (BZD site of GABAARs; nonclinical studies): < 20%
- Tolerance: increase of PTZ seizure threshold after acute versus repeated dosing [13]: tolerance was not developed
- Clinical efficacy [14]: robust efficacy

Structure (SMILES): CCOC(=O)c1ncn2c1CN(C)C(=O)c1cc(N=[N+]=[N-])ccc1-2 [Ro 15‐4513, reference compound]
- Potentiation of the GABA (EC20) response on α4β2γ2 receptors [5]: potentiated

Structure (SMILES): Cc1ccc(-c2nc3ccc(C)cn3c2CC(=O)N(C)C)cc1 [zolpidem, Zolpidem, reference compound]
- Potentiation of the GABA (EC20) response on α4β2γ2 receptors [5]: insensitive
